Experimental data reported in ChEMBL document CHEMBL1147130, “Dihydropyridopyrazinones and dihydropteridinones as corticotropin-releasing factor-1 receptor antagonists: structure-activity relationships and computational modeling” (J Med Chem, 2007).

Target: T1, Corticotropin-releasing factor receptor 1 (Rattus norvegicus, UniProt P35353)
T1 sequence (P35353 whole entry): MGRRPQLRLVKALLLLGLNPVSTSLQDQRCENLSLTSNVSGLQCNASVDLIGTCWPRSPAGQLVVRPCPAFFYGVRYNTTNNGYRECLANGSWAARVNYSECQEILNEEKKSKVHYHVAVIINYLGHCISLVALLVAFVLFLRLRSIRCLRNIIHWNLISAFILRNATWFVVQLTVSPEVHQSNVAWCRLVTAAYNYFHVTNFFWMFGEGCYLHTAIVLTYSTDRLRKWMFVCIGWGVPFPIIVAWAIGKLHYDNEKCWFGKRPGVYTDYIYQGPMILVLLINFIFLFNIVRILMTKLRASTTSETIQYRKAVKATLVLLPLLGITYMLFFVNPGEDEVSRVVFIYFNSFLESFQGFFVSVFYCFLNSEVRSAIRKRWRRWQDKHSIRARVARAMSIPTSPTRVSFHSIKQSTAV
Assay: Displacement of [125I]Tyr-o-CRF from CRF1 receptor in rat frontal cortex homogenates
Assay type: tissue-based
Outline: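 Bound ligand collected by filtration on PEI-treated glass fiber filters and gamma counted. Nonspecific binding defined with 1 µM DMP696.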

Row | IC50 [nM] | Structure (SMILES)
1 | 11.7 | CCCCN(CC)c1nc(C)nc2c1NCCN2c1ccc(OC)cc1C
2 | 102 | CCCCN(CC)c1nc(C)nc2c1NCCN2c1ccc(C#N)cc1C
3 | 8.2 | CCCCN(CC)c1cc(C)nc2c1NCCN2c1ccc(C(C)=O)cc1C
4 | 43 | CCCN(CCOC)c1cc(C)nc2c1NC(=O)CN2c1cc(OC)c(OC)cc1C
5 | 3.3 | CCCCN(CC)c1cc(C)nc2c1NC(=O)CN2c1ccc(C#N)cc1C
6 | 3.5 | CCCCN(CC)c1cc(C)nc2c1NCCN2c1ccc(C#N)cc1C
7 | 573 | CCCCN(CC)c1nc(C)nc2c1NC(=O)CN2c1ccc(C#N)cc1C
8 | 2.2 | CCCCN(CC)c1cc(C)nc2c1NCCN2c1ccc(OC)nc1OC
9 | 5.8 | CCCCN(CC)c1cc(C)nc2c1NC(=O)CN2c1ccc(C(C)=O)cc1C
10 | 4.2 | CCCCN(CC)c1cc(C)nc2c1NCCN2c1ccc(OC)cc1C
11 | 210 | CCCN(CCOC)c1nc(C)nc2c1NCCN2c1cc(OC)c(OC)cc1C
12 | 172 | CCCCN(CC)c1nc(C)nc2c1NCCN2c1ccc(C(C)=O)cc1C
13 | 60 | CCCCN(CC)c1nc(C)nc2c1NC(=O)CN2c1ccc(OC)nc1OC
14 | 87 | CCCN(CCOC)c1cc(C)nc2c1NCCN2c1cc(OC)c(OC)cc1C
15 | 95 | CCCCN(CC)c1nc(C)nc2c1NC(=O)CN2c1ccc(OC)cc1C
16 | 713 | CCCCN(CC)c1nc(C)nc2c1NC(=O)CN2c1ccc(C(C)=O)cc1C
17 | 9.9 | CCCCN(CC)c1nc(C)nc2c1NCCN2c1ccc(OC)nc1OC
